# Laboratory results reported in the M2OR odorant receptor database.
# Numbering of substitutions follows the chain as printed.
# Assays:
# Details in all cases: stereoisomer not certain
# OR2T7 = tested on: OR2T7
# Method in brief: (§1)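 Assay methods differ from source to source, frequently being transient luciferase assays in mammalian cell lines. For each receptor–molecule pair, the label responsive (active) applies when the original authors judged the measured signal statistically different from baseline, and non-responsive (inactive) applies otherwise.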
# OR2T8 (Homo sapiens) = OR2T8 (Homo sapiens) (UniProt A6NH00)
# Method in brief: as §1
# OR2V1 (Homo sapiens) = OR2V1 (Homo sapiens) (UniProt Q8NHB1)
# Method in brief: as §1
# OR2V2 (Homo sapiens) = OR2V2 (Homo sapiens) (UniProt Q96R30)
# Method in brief: as §1
# OR2W1 (Homo sapiens) = target: T1, OR2W1 (Homo sapiens) (UniProt Q9Y3N9)
# T1 sequence (whole entry): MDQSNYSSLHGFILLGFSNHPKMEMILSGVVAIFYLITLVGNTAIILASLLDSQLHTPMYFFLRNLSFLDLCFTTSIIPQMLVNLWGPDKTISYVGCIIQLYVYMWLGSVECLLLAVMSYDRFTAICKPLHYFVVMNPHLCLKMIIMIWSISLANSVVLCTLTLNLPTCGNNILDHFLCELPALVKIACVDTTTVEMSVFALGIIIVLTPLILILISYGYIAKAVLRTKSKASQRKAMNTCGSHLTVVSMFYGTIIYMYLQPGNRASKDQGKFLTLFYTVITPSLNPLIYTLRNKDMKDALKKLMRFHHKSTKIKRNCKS
# Method in brief: as §1
# OR2W1 G96V = tested on: OR2W1 G96V
# Method in brief: as §1
# OR2W3 (Homo sapiens) = target: T2, OR2W3 (Homo sapiens) (UniProt Q7Z3T1)
# T2 sequence (whole entry): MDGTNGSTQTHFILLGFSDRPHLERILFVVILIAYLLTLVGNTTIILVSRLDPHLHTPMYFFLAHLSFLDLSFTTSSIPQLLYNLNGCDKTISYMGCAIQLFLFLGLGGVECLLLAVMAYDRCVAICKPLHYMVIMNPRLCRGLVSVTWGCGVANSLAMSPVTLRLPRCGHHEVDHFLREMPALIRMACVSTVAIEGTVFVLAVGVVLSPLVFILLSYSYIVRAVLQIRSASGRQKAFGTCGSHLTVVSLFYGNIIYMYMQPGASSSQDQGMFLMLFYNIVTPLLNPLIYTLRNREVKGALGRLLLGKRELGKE
# Method in brief: as §1
# OR2W5P (Homo sapiens) = OR2W5P (Homo sapiens) (UniProt A6NFC9)
# Method in brief: as §1
# OR2W1 [1] = tested on: T3, OR2W1
# T3 sequence (whole entry): T1 sequence (whole entry) with D296N
# Method in brief: as §1
# OR2W1 [2] = tested on: T4, OR2W1; remark: listed apart in the source
# T4 sequence (whole entry): T1 sequence (whole entry) with M81V
# Method in brief: as §1
# OR2V1 (Homo sapiens), sequence (Q8NHB1 whole entry): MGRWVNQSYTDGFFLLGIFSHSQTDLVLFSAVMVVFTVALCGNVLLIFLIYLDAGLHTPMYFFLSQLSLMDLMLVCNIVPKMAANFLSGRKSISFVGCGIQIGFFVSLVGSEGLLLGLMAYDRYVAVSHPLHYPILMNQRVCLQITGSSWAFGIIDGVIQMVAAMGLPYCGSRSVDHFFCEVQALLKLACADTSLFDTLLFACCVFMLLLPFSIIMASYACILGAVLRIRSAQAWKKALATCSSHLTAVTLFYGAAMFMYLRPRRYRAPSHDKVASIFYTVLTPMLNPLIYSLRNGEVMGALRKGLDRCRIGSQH
# OR2T8 (Homo sapiens), sequence (A6NH00 whole entry): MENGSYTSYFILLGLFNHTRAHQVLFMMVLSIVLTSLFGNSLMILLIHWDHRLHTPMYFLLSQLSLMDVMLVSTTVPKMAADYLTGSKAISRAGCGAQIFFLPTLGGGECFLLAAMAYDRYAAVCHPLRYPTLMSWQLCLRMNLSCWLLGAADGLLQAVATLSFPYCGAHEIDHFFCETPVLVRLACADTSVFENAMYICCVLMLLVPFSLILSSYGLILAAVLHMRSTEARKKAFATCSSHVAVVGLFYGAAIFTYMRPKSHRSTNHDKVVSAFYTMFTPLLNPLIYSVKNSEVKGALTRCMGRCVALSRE
# OR2V2 (Homo sapiens), sequence (Q96R30 whole entry): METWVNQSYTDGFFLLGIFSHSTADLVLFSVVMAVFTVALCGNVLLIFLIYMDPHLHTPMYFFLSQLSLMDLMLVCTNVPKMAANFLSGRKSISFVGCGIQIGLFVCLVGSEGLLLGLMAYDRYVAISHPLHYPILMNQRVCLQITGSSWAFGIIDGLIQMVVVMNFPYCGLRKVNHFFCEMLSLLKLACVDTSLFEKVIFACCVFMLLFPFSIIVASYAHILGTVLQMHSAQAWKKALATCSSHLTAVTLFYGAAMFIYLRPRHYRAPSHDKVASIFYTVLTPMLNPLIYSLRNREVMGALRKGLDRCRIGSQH
# OR2W1 G96V, sequence (as listed by the source, stated change not applied): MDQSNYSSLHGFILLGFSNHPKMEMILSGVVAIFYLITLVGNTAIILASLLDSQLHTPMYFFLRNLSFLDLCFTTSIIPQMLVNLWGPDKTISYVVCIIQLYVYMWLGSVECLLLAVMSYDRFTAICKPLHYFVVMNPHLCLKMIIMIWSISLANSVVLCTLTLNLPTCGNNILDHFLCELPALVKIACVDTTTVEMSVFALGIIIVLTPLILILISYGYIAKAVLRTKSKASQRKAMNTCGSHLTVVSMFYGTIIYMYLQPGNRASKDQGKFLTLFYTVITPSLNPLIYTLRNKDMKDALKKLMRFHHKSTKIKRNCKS
# OR2T7, sequence (as listed by the source): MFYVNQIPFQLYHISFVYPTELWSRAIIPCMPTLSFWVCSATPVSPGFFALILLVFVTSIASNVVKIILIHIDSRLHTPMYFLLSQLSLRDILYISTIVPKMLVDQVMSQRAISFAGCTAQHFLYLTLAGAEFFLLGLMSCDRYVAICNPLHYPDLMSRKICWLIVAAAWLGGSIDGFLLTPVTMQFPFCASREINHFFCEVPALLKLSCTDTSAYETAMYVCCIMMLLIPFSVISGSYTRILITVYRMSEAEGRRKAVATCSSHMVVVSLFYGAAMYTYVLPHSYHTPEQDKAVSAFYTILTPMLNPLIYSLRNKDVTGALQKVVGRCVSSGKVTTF
# OR2W5P (Homo sapiens), sequence (A6NFC9 whole entry): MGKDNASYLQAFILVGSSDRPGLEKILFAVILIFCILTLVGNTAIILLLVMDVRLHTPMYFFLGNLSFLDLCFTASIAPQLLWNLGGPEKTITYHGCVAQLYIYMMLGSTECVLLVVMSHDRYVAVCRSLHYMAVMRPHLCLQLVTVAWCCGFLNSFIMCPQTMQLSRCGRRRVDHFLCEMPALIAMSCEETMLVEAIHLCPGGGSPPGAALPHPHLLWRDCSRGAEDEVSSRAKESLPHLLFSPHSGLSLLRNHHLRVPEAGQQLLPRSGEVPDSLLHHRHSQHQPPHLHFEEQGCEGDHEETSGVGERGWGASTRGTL
compound,measurement,setting,value
C=CCOC(=O)Cc1ccccc1,odorant receptor agonist call,OR2T7,inactive
same,odorant receptor agonist call,OR2T8 (Homo sapiens),inactive
same,odorant receptor agonist call,OR2V1 (Homo sapiens),inactive
same,odorant receptor agonist call,OR2V2 (Homo sapiens),inactive
same,odorant receptor agonist call,OR2W1 (Homo sapiens),active
same,odorant receptor agonist call,OR2W1 G96V,inactive
same,odorant receptor agonist call,OR2W3 (Homo sapiens),inactive
same,odorant receptor agonist call,OR2W5P (Homo sapiens),inactive
C=CCc1ccc(OC)cc1,odorant receptor agonist call,OR2W1 (Homo sapiens),active
same,odorant receptor agonist call,OR2W1 [1],active
same,odorant receptor agonist call,OR2W1 [2],active
O=C(O)Cc1ccccc1,odorant receptor agonist call,OR2W1 (Homo sapiens),inactive
CCOC(=O)Cc1ccccc1,odorant receptor agonist call,OR2W1 (Homo sapiens),active
same,odorant receptor agonist call,OR2W1 [1],active
same,odorant receptor agonist call,OR2W1 [2],active
OCc1ccco1,odorant receptor agonist call,OR2W1 (Homo sapiens),active
same,odorant receptor agonist call,OR2W1 [1],active
same,odorant receptor agonist call,OR2W1 [2],inactive
Cc1cccc(C)c1,odorant receptor agonist call,OR2W3 (Homo sapiens),inactive
SCc1ccccc1,odorant receptor agonist call,OR2W1 (Homo sapiens),active
same,odorant receptor agonist call,OR2W1 [1],active
same,odorant receptor agonist call,OR2W1 [2],active
NCC(=O)c1ccccc1,odorant receptor agonist call,OR2W1 (Homo sapiens),inactive
C=CCSSCC=C,odorant receptor agonist call,OR2W1 (Homo sapiens),inactive
same,odorant receptor agonist call,OR2W1 [1],active
same,odorant receptor agonist call,OR2W1 [2],active
CSSC,odorant receptor agonist call,OR2W1 (Homo sapiens),inactive
COc1ccc(C=O)cc1,odorant receptor agonist call,OR2W1 (Homo sapiens),active
same,odorant receptor agonist call,OR2W1 [1],active
same,odorant receptor agonist call,OR2W1 [2],active
same,odorant receptor agonist call,OR2W3 (Homo sapiens),inactive
Cc1ccccc1O,odorant receptor agonist call,OR2W1 (Homo sapiens),inactive
SCc1ccco1,odorant receptor agonist call,OR2W1 (Homo sapiens),active
same,odorant receptor agonist call,OR2W1 [1],active
same,odorant receptor agonist call,OR2W1 [2],active
CCC1CCC(=O)O1 (stereo not drawn),odorant receptor agonist call,OR2W1 (Homo sapiens),inactive
Cc1ccc(O)c(C)c1,odorant receptor agonist call,OR2W1 (Homo sapiens),inactive
O=Cc1ccco1,odorant receptor agonist call,OR2W1 (Homo sapiens),inactive
C=CCc1ccccc1,odorant receptor agonist call,OR2W1 (Homo sapiens),inactive
O=Cc1ccc2c(c1)OCO2,odorant receptor agonist call,OR2W1 (Homo sapiens),active
same,odorant receptor agonist call,OR2W1 [1],active
same,odorant receptor agonist call,OR2W1 [2],active
Cc1c([N+](=O)[O-])c(C)c([N+](=O)[O-])c(C(C)(C)C)c1[N+](=O)[O-],odorant receptor agonist call,OR2T8 (Homo sapiens),inactive
same,odorant receptor agonist call,OR2V1 (Homo sapiens),inactive
same,odorant receptor agonist call,OR2V2 (Homo sapiens),inactive
same,odorant receptor agonist call,OR2W1 (Homo sapiens),inactive
same,odorant receptor agonist call,OR2W3 (Homo sapiens),inactive
O=c1cc(O)c2ccccc2o1,odorant receptor agonist call,OR2W1 (Homo sapiens),inactive
